This note sets out measurements from ChEMBL document CHEMBL1770100, “Design and synthesis of N-phenylacetyl (sulfonyl) 4,5-dihydropyrazole derivatives as potential antitumor agents” (Bioorg Med Chem Lett, 2011).

The test system of one assay is SGC-7901. The assay can be described thus: Cytotoxicity against human SGC7901 after 48 hrs by MTT assay. In kind it is functional, cell-based. The following applies: SGC-7901, 48 h. The essentials: (§1)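 Log-phase cells in RPMI 1640 with 10% FBS, diluted to 3 × 10⁴ cells/mL and seeded in 96-well plates. After 24 h at 37 °C, 5% CO₂, samples at pre-set concentrations were added to six wells, with 5-fluorouracil as positive reference. Exposure was 48 h. MTT at 2.5 mg/mL in PBS was added for 4 h, formazan dissolved in DMSO, A570 read. IC50 = concentration giving 50% survival. Three experiments in triplicate, mean ± SD.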
In general terms: Tetrazolium assays rely on reduction of a dye to a coloured formazan, in cell work by metabolically active cells.

A further assay has as its system HepG2. The assay can be described thus: Cytotoxicity against human HepG2 after 48 hrs by MTT assay. Format: functional, cell-based. Particulars: HepG2, 48 h. The gist of the method: as §1
A further assay concerns PC-3. The assay can be described thus: Cytotoxicity against human PC3 after 48 hrs by MTT assay. Format: functional, cell-based. The following applies: PC-3, 48 h. The gist of the method:
as §1

The target in assay [1] is DNA polymerase I, thermostable (Thermus aquaticus, UniProt P19821). The experiment in a line: Inhibition of Thermus aquaticus taq polymerase.
Assay [2] deals with Telomerase reverse transcriptase (Homo sapiens, UniProt O14746). The assay can be described thus: Inhibition of telomerase activity expressed in human SGC7901 cells by SYBER green dye based TRAP. Format: cell-based, SGC-7901. The gist of the method:
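Modified TRAP assay using total cell lysate of SGC-7901 as the telomerase source. Lysate protein was measured by Bio-Rad assay against BSA standards. Extension products were resolved on 10% polyacrylamide gels and stained with SYBR Green. Reported as IC50.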

A short description of assay [3]: Selectivity index, ratio of IC50 for Thermus aquaticus taq polymerase to IC50 for telomerase.

Chain of Telomerase reverse transcriptase (O14746 whole entry): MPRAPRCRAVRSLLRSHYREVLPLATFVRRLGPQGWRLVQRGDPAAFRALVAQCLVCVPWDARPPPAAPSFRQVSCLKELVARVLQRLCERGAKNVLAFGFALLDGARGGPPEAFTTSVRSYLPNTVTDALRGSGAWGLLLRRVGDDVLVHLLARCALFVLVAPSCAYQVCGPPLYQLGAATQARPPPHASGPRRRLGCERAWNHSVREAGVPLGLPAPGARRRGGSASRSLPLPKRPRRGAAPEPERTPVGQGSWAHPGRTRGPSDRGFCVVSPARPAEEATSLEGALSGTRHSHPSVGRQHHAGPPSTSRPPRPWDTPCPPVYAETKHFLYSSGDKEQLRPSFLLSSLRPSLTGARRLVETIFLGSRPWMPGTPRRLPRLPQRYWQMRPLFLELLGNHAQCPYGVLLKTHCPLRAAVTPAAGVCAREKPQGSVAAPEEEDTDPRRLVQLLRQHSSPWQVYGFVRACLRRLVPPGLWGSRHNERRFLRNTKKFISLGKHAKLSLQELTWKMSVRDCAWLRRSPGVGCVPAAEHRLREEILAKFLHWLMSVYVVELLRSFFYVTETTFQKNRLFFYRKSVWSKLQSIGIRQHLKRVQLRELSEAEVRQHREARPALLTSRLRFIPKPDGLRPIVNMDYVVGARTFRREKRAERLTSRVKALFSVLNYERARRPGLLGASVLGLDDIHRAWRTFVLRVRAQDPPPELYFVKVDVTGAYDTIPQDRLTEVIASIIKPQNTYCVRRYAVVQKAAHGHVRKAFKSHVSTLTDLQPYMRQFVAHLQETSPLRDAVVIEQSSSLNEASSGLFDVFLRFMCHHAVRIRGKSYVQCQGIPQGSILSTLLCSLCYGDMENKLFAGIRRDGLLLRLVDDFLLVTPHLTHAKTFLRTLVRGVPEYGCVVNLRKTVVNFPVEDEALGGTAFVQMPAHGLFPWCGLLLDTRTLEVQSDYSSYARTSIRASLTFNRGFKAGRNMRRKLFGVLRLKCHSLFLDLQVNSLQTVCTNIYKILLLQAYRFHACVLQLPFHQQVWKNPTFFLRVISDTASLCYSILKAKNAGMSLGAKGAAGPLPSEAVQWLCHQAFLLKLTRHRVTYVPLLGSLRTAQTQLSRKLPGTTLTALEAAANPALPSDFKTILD
Chain of DNA polymerase I, thermostable (P19821 whole entry): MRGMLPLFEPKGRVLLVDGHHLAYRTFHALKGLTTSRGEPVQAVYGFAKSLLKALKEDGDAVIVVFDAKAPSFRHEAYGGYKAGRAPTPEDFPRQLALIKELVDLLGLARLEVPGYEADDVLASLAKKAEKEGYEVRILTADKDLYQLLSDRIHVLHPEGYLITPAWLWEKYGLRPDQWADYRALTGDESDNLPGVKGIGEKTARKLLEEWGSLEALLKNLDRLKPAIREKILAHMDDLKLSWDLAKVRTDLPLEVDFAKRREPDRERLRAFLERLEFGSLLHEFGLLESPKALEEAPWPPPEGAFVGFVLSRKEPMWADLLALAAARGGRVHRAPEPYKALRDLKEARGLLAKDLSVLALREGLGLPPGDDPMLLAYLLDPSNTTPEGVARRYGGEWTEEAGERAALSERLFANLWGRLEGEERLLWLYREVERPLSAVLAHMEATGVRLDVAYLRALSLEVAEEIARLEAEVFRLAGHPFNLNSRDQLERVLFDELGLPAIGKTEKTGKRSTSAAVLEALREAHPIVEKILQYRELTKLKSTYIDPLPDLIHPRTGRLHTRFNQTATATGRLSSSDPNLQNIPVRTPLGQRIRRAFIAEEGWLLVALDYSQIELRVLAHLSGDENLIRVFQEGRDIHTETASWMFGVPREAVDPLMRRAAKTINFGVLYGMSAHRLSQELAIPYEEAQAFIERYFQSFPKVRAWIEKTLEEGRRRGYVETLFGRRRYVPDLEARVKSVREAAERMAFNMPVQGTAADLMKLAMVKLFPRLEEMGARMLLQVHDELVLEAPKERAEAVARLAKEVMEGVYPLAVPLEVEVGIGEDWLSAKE

As a reminder, the IC50 is the concentration needed to halve the response being measured. Take `CC1=NN(C(=O)CCl)C(c2ccccc2O)C1` (stereo not drawn): the IC50 with SGC-7901 is 26.8 µM; with HepG2 it was 47.9 µM; with PC-3, 20.1 µM; in assay [1], 20.4 µM; in assay [2], 9.5 µM. Moreover, the Ratio IC50 in assay [3] came out at 2.1.
Turning to `CC1=NN(C(=O)c2ccc(C)cc2)C(c2ccccc2O)C1` (stereo not drawn), the IC50 in the assay with SGC-7901 was found to be 51.5 µM; in the assay on HepG2, 78.9 µM; in the assay with PC-3, 116 µM; in assay [2] it was 31.5 µM.
`CC1=NN(C(=O)c2ccccc2)C(c2cccc(C)c2O)C1` (stereo not drawn): the IC50 in the assay with SGC-7901 came to 150 µM; in the assay on HepG2, 177 µM; in the assay with PC-3, 154 µM.
In the case of `CC1=NN(C(=O)c2ccccc2)C(c2ccccc2O)C1` (stereo not drawn), the IC50 was 21.2 µM in the assay on SGC-7901; 29.4 µM with HepG2; 30.9 µM in the assay with PC-3; 8 µM in assay [1]; 4 µM in assay [2]. In assay [3], the Ratio IC50 was 2.
As for `CC1=NN(C(=O)c2ccccc2C)C(c2ccccc2O)C1` (stereo not drawn), the IC50 in the assay with SGC-7901 came out at 104 µM; with HepG2, 95.2 µM; with PC-3 it was 106 µM; in assay [1], 50.5 µM; in assay [2], 24.5 µM. In addition, the Ratio IC50 in assay [3] worked out at 2.1.
Turning to `O=c1[nH]cc(F)c(=O)[nH]1` [FLUOROURACIL], the IC50 with SGC-7901 is 31.5 µM; in the assay on HepG2, 18.9 µM; with PC-3, 15.7 µM.
The molecule `CC[n+]1c(-c2ccccc2)c2cc(N)ccc2c2ccc(N)cc21` [HOMIDIUM BROMIDE] registered an IC50 in assay [2] of 2.6 µM.
Consider `CC1=NN(C(=O)c2ccccc2Cl)C(c2ccccc2O)C1` (stereo not drawn), for which the IC50 in the assay with SGC-7901 was determined as 103 µM; with HepG2 it was 95.5 µM; in the assay with PC-3, 84.2 µM; in assay [1] it was 36 µM.
In the case of `CC1=NN(S(=O)(=O)c2ccccc2)C(c2ccccc2O)C1` (stereo not drawn), the IC50 in the assay on SGC-7901 was 66.4 µM; in the assay on HepG2, 57.2 µM; with PC-3, 50.6 µM; in assay [1] it was 31 µM; in assay [2] it was 17.3 µM. In addition, in assay [3], the Ratio IC50 was found to be 1.8.
On to `CC1=NN(S(=O)(=O)c2ccc(C)cc2)C(c2ccccc2O)C1` (stereo not drawn), for which the IC50 in the assay with SGC-7901 came out at 73.6 µM; with HepG2, 66.8 µM; in the assay with PC-3, 85.5 µM; in assay [1], 30 µM; in assay [2], 16.8 µM. Further, the Ratio IC50 in assay [3] was 1.9.
In the case of `CC1=NN(C(=O)Cc2ccc([N+](=O)[O-])cc2)C(c2ccccc2O)C1` (stereo not drawn), the results for the IC50 in the assay on SGC-7901, with HepG2 and in the assay on PC-3 were 97.3 µM, 107 µM and 132 µM, respectively.
